# Measurements taken from ChEMBL document CHEMBL1143122, “Novel analogs of D-e-MAPP and B13. Part 1: synthesis and evaluation as potential anticancer agents” (Bioorg Med Chem, 2008).
# How the values were obtained:
# SNB-75 = assay: Antiproliferative activity against human SNB75 cells after 48 hrs; type: functional; conditions: SNB-75, 48 h
# Procedure, shortened: (§1)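 NCI 60-cell screen. Cells were grown in RPMI 1640 with 5% FBS and 2 mM L-glutamine, then plated at 5,000–40,000 cells/well according to doubling time and preincubated for 24 h at 37 °C in 5% CO2. Compounds were dissolved in DMSO at 400× the top final concentration and tested at five 10-fold dilutions from 10−4 to 10−8 M for 48 h. Growth was read spectrophotometrically; GI50 is 50% net protein reduction.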
# CCRF-CEM = assay: Antiproliferative activity against human CCRF-CEM cells after 48 hrs; type: functional; procedure, shortened: as §1
# HCT-116 = assay: Antiproliferative activity against human HCT116 cells after 48 hrs; type: functional; conditions: HCT-116, 48 h; procedure, shortened: as §1
# LOX IMVI = assay: Antiproliferative activity against human LOXIMVI cells after 48 hrs; type: functional; procedure, shortened: as §1
# SW-620 = assay: Antiproliferative activity against human SW620 cells after 48 hrs; type: functional; conditions: SW-620, 48 h
# Procedure, shortened: (§2)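 NCI 60-cell-line screen. Lines grown in RPMI 1640 with 5% fetal bovine serum and 2 mM L-glutamine, plated at 5,000–40,000 cells/well according to doubling time, left 24 h at 37 °C in 5% CO2. Drug stocks in DMSO at 400-fold the top final concentration. Five 10-fold dilutions, 10−4 to 10−8 M, incubated 48 h. Growth read spectrophotometrically as net protein; GI50 taken as 50% reduction.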
# SK-MEL-2 = assay: Antiproliferative activity against human SKMEL2 cells after 48 hrs; type: functional; conditions: SK-MEL-2, 48 h; procedure, shortened: as §1
# Malme-3M = assay: Antiproliferative activity against human MALME3M cells after 48 hrs; type: functional; procedure, shortened: as §1
# NCI-H522 = assay: Antiproliferative activity against human NCI-H522 cells after 48 hrs; type: functional; conditions: NCI-H522, 48 h; procedure, shortened: as §1
# IGROV-1 = assay: Antiproliferative activity against human IGROV1 cells after 48 hrs; type: functional; conditions: IGROV-1, 48 h; procedure, shortened: as §1
# HOP-62 = assay: Antiproliferative activity against human HOP62 cells after 48 hrs; type: functional; conditions: HOP-62, 48 h; procedure, shortened: as §1
# K562 = assay: Antiproliferative activity against human K562 cells after 48 hrs; type: functional; conditions: K562, 48 h; procedure, shortened: as §1
# OVCAR-8 = assay: Antiproliferative activity against human OVCAR8 cells after 48 hrs; type: functional; conditions: OVCAR-8, 48 h; procedure, shortened: as §1
# SN12C = assay: Antiproliferative activity against human SN12C cells after 48 hrs; type: functional; procedure, shortened: as §1
# 786-0 = assay: Antiproliferative activity against human 786-0 cells after 48 hrs; type: functional; conditions: 786-0, 48 h; procedure, shortened: as §1
# TK-10 = assay: Antiproliferative activity against human TK10 cells after 48 hrs; type: functional; conditions: TK-10, 48 h; procedure, shortened: as §2
# A498 = assay: Antiproliferative activity against human A498 cells after 48 hrs; type: functional; conditions: A498, 48 h; procedure, shortened: as §1
# [1] = Antiproliferative activity against human […] cells after 48 hrs; type: functional; procedure, shortened: as §1
# SK-MEL-5 = assay: Antiproliferative activity against human SKMEL5 cells after 48 hrs; type: functional; conditions: SK-MEL-5, 48 h, read-out: Log LC50 (the source's name) (converted); procedure, shortened: as §1
# ACHN = assay: Antiproliferative activity against human ACHN cells after 48 hrs; type: functional; procedure, shortened: as §1
# HOP-92 = assay: Antiproliferative activity against human HOP92 cells after 48 hrs; type: functional; conditions: HOP-92, 48 h; procedure, shortened: as §1
# MCF7 = assay: Drug level in human MCF7 cells at 10 uM per 10^6 cells after 0.5 hrs; type: ADME, cell-based; conditions: mcf7, 0.5 h
# Procedure, shortened: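 MCF7 cells kept in RPMI 1640 with 10% fetal calf serum at 37 °C, 5% CO2, then treated with 10 μM analog. Intracellular analog measured over time by HPLC-MS in positive-ion MRM mode. Quantified against calibration curves made by spiking an artificial matrix with standards plus internal standard, using analyte/IS peak-area ratios and linear regression. Reported as pmol per 1×10^6 cells.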
# KM12 = assay: Antiproliferative activity against human KM12 cells after 48 hrs; type: functional; conditions: Homo sapiens, KM12, 48 h; procedure, shortened: as §1
# [2] = Antiproliferative activity against human HL60(TB) cells after 48 hrs; type: functional, HL-60(TB); conditions: HL-60, 48 h
# Procedure, shortened: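 NCI 60-line panel screen: cells grown in RPMI 1640 with 5% fetal bovine serum and 2 mM L-glutamine, plated at 5,000–40,000 cells/well by doubling time, and preincubated 24 h at 37 °C in 5% CO2. Drugs were solubilised in DMSO at 400-fold the final maximum and tested at five 10-fold dilutions from 10−4 to 10−8 M for 48 h. Net protein was read spectrophotometrically, and the concentration giving 50% reduction was reported as log10 GI50.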
# HCC 2998 = assay: Antiproliferative activity against human HCC2998 cells after 48 hrs; type: functional; conditions: HCC 2998, 48 h; procedure, shortened: as §1
# NCI-H460 = assay: Antiproliferative activity against human NCI-H460 cells after 48 hrs; type: functional; conditions: NCI-H460, 48 h; procedure, shortened: as §1
# SF-295 = assay: Antiproliferative activity against human SF295 cells after 48 hrs; type: functional; conditions: SF-295, 48 h; procedure, shortened: as §1
# UACC-62 = assay: Antiproliferative activity against human UACC62 cells after 48 hrs; type: functional; conditions: UACC-62, 48 h; procedure, shortened: as §2
# [3] = read-out: Log LC50 (the source's name) (converted)
compound,measurement,setting,value
CCCCCCCCCCCCCCN[C@H](C)[C@@H](O)c1ccccc1.Cl,GI50,SNB-75,2.09 µM
same,CC50,SNB-75; [3],7.08 µM
same,TGI,SNB-75; read-out: Log TGI (converted),3.89 µM
same,GI50,CCRF-CEM,1.45 µM
same,CC50,CCRF-CEM; [3],7.59 µM
same,TGI,CCRF-CEM; read-out: Log TGI (converted),3.31 µM
same,GI50,HCT-116,1.86 µM
same,LC50,HCT-116,5.75 µM
same,TGI,HCT-116; read-out: Log TGI (converted),3.24 µM
same,GI50,LOX IMVI,1.82 µM
same,LC50,LOX IMVI,5.89 µM
same,TGI,LOX IMVI; read-out: Log TGI (converted),3.31 µM
same,GI50,SW-620,2.14 µM
same,LC50 (concentration killing 50% of cells),SW-620,7.94 µM
same,TGI,SW-620; read-out: Log TGI (converted),4.17 µM
same,GI50,SK-MEL-2,2 µM
same,LC50,SK-MEL-2,8.13 µM
same,TGI,SK-MEL-2; read-out: Log TGI (converted),3.98 µM
same,GI50,Malme-3M,1.95 µM
same,LC50,Malme-3M,6.03 µM
same,TGI,Malme-3M; read-out: Log TGI (converted),3.39 µM
same,GI50,NCI-H522,1.91 µM
same,CC50,NCI-H522; [3],6.61 µM
same,TGI,NCI-H522; read-out: Log TGI (converted),3.55 µM
same,GI50,IGROV-1,1.62 µM
same,LC50,IGROV-1,5.75 µM
same,TGI,IGROV-1; read-out: Log TGI (converted),3.09 µM
same,GI50,HOP-62,1.86 µM
same,CC50,HOP-62; [3],5.89 µM
same,TGI,HOP-62; read-out: Log TGI (converted),3.31 µM
same,GI50,K562,1.41 µM
same,LC50,K562,5.62 µM
same,TGI,K562; read-out: Log TGI (converted),2.82 µM
same,GI50,OVCAR-8,1.82 µM
same,TGI,OVCAR-8; read-out: Log TGI (converted),3.8 µM
same,GI50,SN12C,1.78 µM
same,LC50 (50% net cell kill),SN12C,6.76 µM
same,TGI,SN12C; read-out: Log TGI (converted),3.47 µM
same,GI50,786-0,1.74 µM
same,CC50,786-0; [3],5.75 µM
same,TGI,786-0; read-out: Log TGI (converted),3.16 µM
same,GI50,TK-10,1.86 µM
same,CC50,TK-10; [3],5.75 µM
same,TGI,TK-10; read-out: Log TGI (converted),3.31 µM
same,GI50,A498,3.16 µM
same,CC50,A498; [3],74.1 µM
same,TGI,A498; read-out: Log TGI (converted),6.46 µM
same,GI50,[1],1.62 µM
same,LC50,[1],6.03 µM
same,TGI,[1]; read-out: Log TGI (converted),3.09 µM
same,CC50,SK-MEL-5,100 µM
same,GI50,ACHN,1.86 µM
same,CC50,ACHN; [3],5.89 µM
same,TGI,ACHN; read-out: Log TGI (converted),3.31 µM
same,GI50,HOP-92,1.55 µM
same,LC50,HOP-92,5.89 µM
same,TGI,HOP-92; read-out: Log TGI (converted),3.02 µM
same,Drug uptake,MCF7,3600 pmol
same,GI50,KM12,1.82 µM
same,CC50,KM12; [3],5.62 µM
same,TGI,KM12; read-out: Log TGI (converted),3.16 µM
same,GI50,[2],0.0871 µM
same,LC50,[2],6.61 µM
same,TGI,[2]; read-out: Log TGI (converted),2.51 µM
same,GI50,HCC 2998,1.86 µM
same,CC50,HCC 2998; [3],6.46 µM
same,TGI,HCC 2998; read-out: Log TGI (converted),3.47 µM
same,GI50,NCI-H460,1.78 µM
same,CC50,NCI-H460; [3],6.17 µM
same,TGI,NCI-H460; read-out: Log TGI (converted),3.31 µM
same,GI50,SF-295,1.82 µM
same,LC50,SF-295,6.17 µM
same,TGI,SF-295; read-out: Log TGI (converted),3.39 µM
same,GI50,UACC-62,1.82 µM
same,LC50,UACC-62,6.61 µM
same,TGI,UACC-62; read-out: Log TGI (converted),3.47 µM
